From ChEMBL document CHEMBL1123430, “Potential tumor- or organ-imaging agents. 26. Polyiodinated 2-substituted triacylglycerols as hepatographic agents” (J Med Chem, 1986)

Key:
Rattus norvegicus [1] = assay: Distribution of radioactivity of radiolabeled compound in blood of female rats 5 minutes after intravenous administration; assay type: ADME, organism-based; settings: in vivo
Rattus norvegicus [2] = assay: Distribution of radioactivity of radiolabeled compound in heart of female rats 30 minutes after intravenous administration; assay type: ADME, organism-based; settings: in vivo, 0.5 h
Rattus norvegicus [3] = assay: Distribution of radioactivity of radiolabeled compound in blood of female rats 30 minutes after intravenous administration; assay type: ADME, organism-based; settings: in vivo, 0.5 h
Rattus norvegicus [4] = assay: Distribution of radioactivity of radiolabeled compound in heart of female rats 5 minutes after intravenous administration; assay type: ADME, organism-based; settings: in vivo
Rattus norvegicus [5] = assay: Distribution of radioactivity of radiolabeled compound in kidney of female rats 30 minutes after intravenous administration; assay type: ADME, organism-based; settings: in vivo, 0.5 h
Rattus norvegicus [6] = assay: Distribution of radioactivity of radiolabeled compound in kidney of female rats 5 minutes after intravenous administration; assay type: ADME, organism-based; settings: in vivo
Rattus norvegicus [7] = assay: Distribution of radioactivity of radiolabeled compound in liver of female rats 30 minutes after intravenous administration; assay type: ADME, organism-based; settings: in vivo, 0.5 h
Rattus norvegicus [8] = assay: Distribution of radioactivity of radiolabeled compound in liver of female rats 5 minutes after intravenous administration; assay type: ADME, organism-based; settings: in vivo
Rattus norvegicus [9] = assay: Distribution of radioactivity of radiolabeled compound in lung of female rats 30 minutes after intravenous administration; assay type: ADME, organism-based; settings: in vivo, 0.5 h
Rattus norvegicus [10] = assay: Distribution of radioactivity of radiolabeled compound in lung of female rats 5 minutes after intravenous administration; assay type: ADME, organism-based; settings: in vivo
Rattus norvegicus [11] = assay: Percentage […]/CH3OH extract of the radiolabeled compound in rat liver 30 minutes after iv administration (+/-SEM); assay type: functional
Method in brief: (§1)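 Liver and plasma were taken at 5 or 30 min. Plasma was extracted by a modified Folch procedure, and liver was homogenized and extracted. Extracts were run on TLC in hexane/ethyl acetate (5:2) for esters or THF/hexane (1:1) for acids, with unlabeled compound as reference. Plates were cut into 1-cm strips and counted. Values are percent ± SEM, n = 3-5.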

Rattus norvegicus [12] = assay: Percentage […]/CH3OH extract of the radiolabeled compound in rat liver 5 minutes after iv administration (+/-SEM); assay type: functional; method in brief: as §1
Rattus norvegicus [13] = assay: Percentage […]/CH3OH extract of the radiolabeled compound in rat plasma 30 minutes after iv administration (+/-SEM); assay type: functional; method in brief: as §1
Rattus norvegicus [14] = assay: Percentage […]/CH3OH extract of the radiolabeled compound in rat plasma 5 minutes after iv administration (+/-SEM); assay type: functional; method in brief: as §1
Rattus norvegicus [15] = assay: Percentage parent compound in rat liver 30 minutes after iv administration of the radiolabeled compound by thin-layer chromatography; assay type: functional; method in brief: as §1
Rattus norvegicus [16] = assay: Percentage parent compound in rat liver 5 minutes after iv administration of the radiolabeled compound by thin-layer chromatography; assay type: functional; method in brief: as §1
Rattus norvegicus [17] = assay: Percentage parent compound in rat plasma 30 minutes after iv administration of the radiolabeled compound by thin-layer chromatography; assay type: functional; method in brief: as §1
Rattus norvegicus [18] = assay: Percentage parent compound in rat plasma 5 minutes after iv administration of the radiolabeled compound by thin-layer chromatography; assay type: functional; method in brief: as §1
Rattus norvegicus [19] = assay: Polyacrylamide Gel Electrophoresis (PAGE) analysis of rat plasma after intravenous administration of radiolabeled compound concentration of below albumin […]; assay type: functional, organism-based
Method in brief: (§2)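 ¹²⁵I-labeled compound, radioiodinated by exchange in a pivalic acid melt, solubilized in normal saline with Tween 20 and given iv to adult female Sprague–Dawley rats (200–250 g), 5–30 μCi/animal, 3–4 rats per time point. Plasma was run on polyacrylamide gels. Gels were sectioned and gamma counted. Radioactivity per band (stacking gel, LDL, HDL, albumin, below albumin) is given as % of total applied; mean ± SEM, n = 3-5.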

Rattus norvegicus [20] = assay: Polyacrylamide Gel Electrophoresis (PAGE) analysis of rat plasma 30 minutes after intravenous administration of radiolabeled compound (below albumin); assay type: functional, organism-based
Method in brief: (§3)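 Gels were sectioned and counted in a γ counter. Radioactivity in each band (stacking gel, LDL, HDL, albumin, below albumin) is expressed as a percentage of the total radioactivity applied to the gel, ± SEM, n = 3-5.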

Rattus norvegicus [21] = assay: Polyacrylamide Gel Electrophoresis (PAGE) analysis of rat plasma 30 minutes after intravenous administration of radiolabeled compound in albumin; assay type: functional, organism-based; method in brief: as §3
Rattus norvegicus [22] = assay: Polyacrylamide Gel Electrophoresis (PAGE) analysis of rat plasma 30 minutes after intravenous administration of radiolabeled compound in high density lipoprotein; assay type: functional, organism-based; method in brief: as §3
Rattus norvegicus [23] = assay: Polyacrylamide Gel Electrophoresis (PAGE) analysis of rat plasma 30 minutes after intravenous administration of radiolabeled compound in low-density lipoprotein; assay type: functional, organism-based; method in brief: as §3
Rattus norvegicus [24] = assay: Polyacrylamide Gel Electrophoresis (PAGE) analysis of rat plasma 30 minutes after intravenous administration of radiolabeled compound in stacking gel; assay type: functional, organism-based; method in brief: as §3
Rattus norvegicus [25] = assay: Polyacrylamide Gel Electrophoresis (PAGE) analysis of rat plasma 5 minutes after intravenous administration of radiolabeled compound (below albumin); assay type: functional, organism-based; method in brief: as §2
Rattus norvegicus [26] = assay: Polyacrylamide Gel Electrophoresis (PAGE) analysis of rat plasma 5 minutes after intravenous administration of radiolabeled compound in high density lipoprotein; assay type: functional, organism-based; method in brief: as §2
Rattus norvegicus [27] = assay: Polyacrylamide Gel Electrophoresis (PAGE) analysis of rat plasma 5 minutes after intravenous administration of radiolabeled compound in low-density lipoprotein; assay type: functional, organism-based; method in brief: as §2
Rattus norvegicus [28] = assay: Polyacrylamide Gel Electrophoresis (PAGE) analysis of rat plasma 5 minutes after intravenous administration of radiolabeled compound in stacking gel; assay type: functional, organism-based; method in brief: as §2
Rattus norvegicus [29] = assay: Polyacrylamide Gel Electrophoresis (PAGE) analysis of rat plasma 5 min after intravenous administration of radiolabeled compound in albumin; assay type: functional, organism-based; method in brief: as §3
Rattus norvegicus [30] = assay: Distribution of radioactivity of radiolabeled compound in liver of female rats 5 minutes after intravenous administration at; assay type: ADME, organism-based; settings: in vivo
Rattus norvegicus [31] = assay: Polyacrylamide Gel Electrophoresis (PAGE) analysis of rat plasma 30 min after intravenous administration of radiolabeled in low-density lipoprotein; assay type: functional, organism-based; method in brief: as §3
Rattus norvegicus [32] = assay: Polyacrylamide Gel Electrophoresis (PAGE) analysis of rat plasma 5 minutes after intravenous administration of radiolabeled compound (below albumin ); assay type: functional, organism-based; method in brief: as §2
Rattus norvegicus [33] = assay: Polyacrylamide Gel Electrophoresis (PAGE) analysis of rat plasma 5 minutes after intravenous administration of radiolabeled in low-density lipoprotein; assay type: functional, organism-based; method in brief: as §2
Rattus norvegicus [34] = assay: Polyacrylamide Gel Electrophoresis (PAGE) analysis of rat plasma 5 minutes after intravenous administration of radiolabeled in stacking gel; assay type: functional, organism-based; method in brief: as §2
Rattus norvegicus [35] = assay: Polyacrylamide Gel Electrophoresis (PAGE) analysis of rat plasma 30 min after intravenous administration of radiolabeled compound (below albumin ); assay type: functional, organism-based; method in brief: as §3
Rattus norvegicus [36] = assay: Polyacrylamide Gel Electrophoresis (PAGE) analysis of rat plasma 30 min after intravenous administration of radiolabeled compound at concentration of high density; assay type: functional, organism-based; method in brief: as §3
Rattus norvegicus [37] = assay: Polyacrylamide Gel Electrophoresis (PAGE) analysis of rat plasma 30 min after intravenous administration of radiolabeled compound concentration of stacking gel; assay type: functional, organism-based; method in brief: as §3
Rattus norvegicus [38] = assay: Polyacrylamide Gel Electrophoresis (PAGE) analysis of rat plasma 30 min after intravenous administration of radiolabeled compound in albumin; assay type: functional, organism-based; method in brief: as §3
Rattus norvegicus [39] = assay: Distribution of radioactivity of radiolabeled compound in lung of female rats 5 minutes after intravenous administration at; assay type: ADME, organism-based; settings: in vivo
Rattus norvegicus [40] = assay: Percentage […]/CH3OH extract of the radiolabeled compound in rat liver 30 minutes after iv administration; assay type: functional; method in brief: as §1
Rattus norvegicus [41] = assay: Percentage […]/CH3OH extract of the radiolabeled compound in rat liver 5 minutes after iv administration; assay type: functional; method in brief: as §1
Rattus norvegicus [42] = assay: Percentage […]/CH3OH extract of the radiolabeled compound in rat plasma 30 minutes after iv administration; assay type: functional; method in brief: as §1
Rattus norvegicus [43] = assay: Percentage […]/CH3OH extract of the radiolabeled compound in rat plasma 5 minutes after iv administration; assay type: functional; method in brief: as §1
Rattus norvegicus [44] = assay: Polyacrylamide Gel Electrophoresis (PAGE) analysis of rat plasma 30 minutes after intravenous administration of radiolabeled in stacking gel; assay type: functional, organism-based; method in brief: as §3
Rattus norvegicus [45] = assay: Polyacrylamide Gel Electrophoresis (PAGE) analysis of rat plasma 30 min after intravenous administration of radiolabeled compound ( below albumin); assay type: functional, organism-based; method in brief: as §3
Rattus norvegicus [46] = assay: Polyacrylamide Gel Electrophoresis (PAGE) analysis of rat plasma 30 min after intravenous administration of radiolabeled compound inlow density lipoprotein; assay type: functional, organism-based; method in brief: as §3
Rattus norvegicus [47] = assay: Polyacrylamide Gel Electrophoresis (PAGE) analysis of rat plasma 5 minutes after intravenous administration of radiolabeled compound at in high density lipoprotein; assay type: functional, organism-based; method in brief: as §2
Rattus norvegicus [48] = assay: Polyacrylamide Gel Electrophoresis (PAGE) analysis of rat plasma 30 min after intravenous administration of radiolabeled compound at in high density; assay type: functional, organism-based; method in brief: as §3
Rattus norvegicus [49] = assay: Polyacrylamide Gel Electrophoresis (PAGE) analysis of rat plasma 5 min after intravenous administration of radiolabeled compound concentration of albumin; assay type: functional, organism-based; method in brief: as §3

Row | Dose (Rattus norvegicus [1]) | Dose (Rattus norvegicus [2]) | Dose (Rattus norvegicus [3]) | Dose (Rattus norvegicus [4]) | Dose (Rattus norvegicus [5]) | Dose (Rattus norvegicus [6]) | Dose (Rattus norvegicus [7]) | Dose (Rattus norvegicus [8]) | Dose (Rattus norvegicus [9]) | Dose (Rattus norvegicus [10]) | Compound | Activity (Rattus norvegicus [15]) | Activity (Rattus norvegicus [16]) | Activity (Rattus norvegicus [17]) | Activity (Rattus norvegicus [18]) | Concentration (Rattus norvegicus [26]) | Concentration (Rattus norvegicus [27]) | Concentration (Rattus norvegicus [28]) | Concentration (Rattus norvegicus [29]) | Concentration (Rattus norvegicus [32]) | Concentration (Rattus norvegicus [38]) | further results
1 | 5.99% | 2.43% | 3.23% | 1.34% | 1.65% | 1.18% | 1.22% | 1.74% | 0.93% | 1.2% | CCCCCCCCCCCCCCCC(=O)OCC(COC(=O)CCCCCCCCCCCCCCC)OC(=O)CCc1c(I)cc(I)c(N)c1I | 47.7% | 72.5% | 86.1% | 75.5% | 57.1 | 20.2% | 4.6% | 14.6 | – | – | Activity (Rattus norvegicus [11]): 52.1%; Activity (Rattus norvegicus [12]): 68.4%; Activity (Rattus norvegicus [13]): 69.4%; Activity (Rattus norvegicus [14]): 79.1%; Concentration (Rattus norvegicus [19]): 69.4 [middle of 4 runs]; Concentration (Rattus norvegicus [20]): 4.4; Concentration (Rattus norvegicus [21]): 27; Concentration (Rattus norvegicus [22]): 48.9%; Concentration (Rattus norvegicus [23]): 15.7%; Concentration (Rattus norvegicus [24]): 4%; Concentration (Rattus norvegicus [25]): 2.4
2 | 1.21% | 0.73% | 1.06% | 1.15% | 1.46% | 0.77% | 3.63% | – | 0.66% | 0.95% | Nc1c(I)cc(I)c(CCCCCCCCCCCC(=O)O)c1I | – | – | – | – | 8 | – | – | 84.6 | 4.8 | 54.4 | Dose (Rattus norvegicus [30]): 6.96%; Concentration (Rattus norvegicus [31]): 3.8; Concentration (Rattus norvegicus [33]): 1; Concentration (Rattus norvegicus [34]): 1.5%; Concentration (Rattus norvegicus [35]): 26.3; Concentration (Rattus norvegicus [36]): 5.6; Concentration (Rattus norvegicus [37]): 11.2
3 | 2.5% | 0.7% | 1.12% | 0.73% | 1.21% | 0.59% | 5.22% | 6.62% | 1.84% | – | CCCCCCCCCCCCCCCC(=O)OCC(COC(=O)CCCCCCCCCCCCCCC)OC(=O)CCCCCCCCCCCc1c(I)cc(I)c(N)c1I | 42.9% | 46.4% | 34% | 43.2% | – | 26% | 6.9% | – | 3 | 48.9 | Dose (Rattus norvegicus [39]): 1.73%; Activity (Rattus norvegicus [40]): 61.2%; Activity (Rattus norvegicus [41]): 40.9%; Activity (Rattus norvegicus [42]): 54.8%; Activity (Rattus norvegicus [43]): 81.8%; Concentration (Rattus norvegicus [44]): 13.2; Concentration (Rattus norvegicus [45]): 12.5; Concentration (Rattus norvegicus [46]): 9.7; Concentration (Rattus norvegicus [47]): 33.3%; Concentration (Rattus norvegicus [48]): 15.6%; Concentration (Rattus norvegicus [49]): 30.8
